Compound activity as filed in PubChem BioAssay.
Most compounds without a hit are left out; they make up all but 1.8% or so of the library.
LMPTP inh – blocks human LMPTP phosphatase. recombinant LMPTP-A, OMFP fluorogenic substrate, fluorescence intensity. inhibition, % at 20 µM. AID 651560. 360,000 tested, 0.22% active;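 active = compounds that cut the enzyme signal by at least half of the control window in the single-dose screen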
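Buffer or medium: Bis-Tris pH 6.0, DTT, detergent; Assay system: LMPTP-A enzyme; Quantity: 0.625 nM enzyme; Detection: endpoint fluorescence intensity; Times: 50 min dark incubation at room temperature; Controls: substrate-only low control, DMSO enzyme-plus-substrate high control; Doses: single 20 µM dose; Read-out: percent inhibition versus substrate-only and uninhibited controls; Reagent: 400 µM OMFP.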
DNMT1 block – inhibitors of human DNMT1; P26358; DNMT1 molecular beacon, Hinp1I cleavage, fluorescence; inhibition (reported as % activation of signal), % at 10 µM; 360,000 tested, 0.83% active; AID 588458; in the data active = inhibition above about 50%
SUMO1 PPI mod – modulators of human SUMO1-mediated protein-protein interactions. P63165. SUMO1 binding to a labelled peptide, TR-FRET, 1 h. inhibition, % at 20 µM. 360,000 tested, 0.33% active. AID 602429; in the data active = inhibition above about 37%
Scp-1 inhibitor – blocks human Scp-1 phosphatase activity. Q9GZU7. Recombinant Scp1, phosphopeptide, malachite green phosphate absorbance. inhibition, % at 20 µM. 340,000 tested, 0.88% active. AID 493091;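 active = inhibition above about 50% at 20 µM, limit read from the data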
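System: truncated SCP-1 phosphatase (76-261aa); medium: Tris acetate buffer pH 5.5 with MgCl2 and Tween-20; incubation: 45 min room-temperature reaction, 5 min colour, 30 min stabiliser; compound: single 20 µM dose, 1% DMSO; reagent: Phosphorylated 17-residue peptide substrate; read-out: % inhibition at 20 µM; technique: colorimetric free-phosphate detection, absorbance 630 nm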
HKDC1 inhibitor – HKDC1 (human) hexokinase inhibition; recombinant HKDC1, G6PDH/diaphorase resazurin coupled fluorescence; inhibition, % at 20 µM; 340,000 tested, 0.16% active;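 active = inhibition above about 35% when tested at 20 µM, limit read from the data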
Target sequence (Q2TB90 whole entry, looked up): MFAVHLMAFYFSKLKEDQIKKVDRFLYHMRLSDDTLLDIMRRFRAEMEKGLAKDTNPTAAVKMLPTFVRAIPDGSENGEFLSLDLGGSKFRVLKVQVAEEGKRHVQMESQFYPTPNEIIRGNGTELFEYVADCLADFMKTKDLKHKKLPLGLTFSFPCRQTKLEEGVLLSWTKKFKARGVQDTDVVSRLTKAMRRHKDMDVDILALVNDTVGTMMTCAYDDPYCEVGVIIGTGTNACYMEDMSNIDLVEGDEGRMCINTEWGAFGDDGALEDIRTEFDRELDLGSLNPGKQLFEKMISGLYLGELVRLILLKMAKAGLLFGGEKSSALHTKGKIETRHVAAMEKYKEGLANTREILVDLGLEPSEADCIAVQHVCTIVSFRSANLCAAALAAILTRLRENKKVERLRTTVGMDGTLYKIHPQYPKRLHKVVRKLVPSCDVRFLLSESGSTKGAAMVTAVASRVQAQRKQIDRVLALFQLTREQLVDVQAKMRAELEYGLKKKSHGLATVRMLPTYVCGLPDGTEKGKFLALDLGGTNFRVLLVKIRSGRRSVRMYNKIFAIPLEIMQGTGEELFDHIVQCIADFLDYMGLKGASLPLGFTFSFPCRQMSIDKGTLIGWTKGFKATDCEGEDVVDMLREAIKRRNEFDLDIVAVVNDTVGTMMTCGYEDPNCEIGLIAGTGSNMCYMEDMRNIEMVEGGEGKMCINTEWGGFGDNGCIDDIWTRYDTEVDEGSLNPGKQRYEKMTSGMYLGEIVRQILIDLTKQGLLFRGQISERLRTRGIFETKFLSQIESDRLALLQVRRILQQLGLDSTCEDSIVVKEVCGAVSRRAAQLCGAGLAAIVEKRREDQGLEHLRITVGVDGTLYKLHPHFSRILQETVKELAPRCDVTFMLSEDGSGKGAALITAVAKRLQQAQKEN
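Test system: recombinant HKDC1 (HK5) hexokinase enzyme, produced in-house / Doses: 20 µM test compound, 1% DMSO / Timing: 90 min, room temperature / Detection: G6PDH/diaphorase-coupled fluorescence, 1 mM NADP, 100 µM resazurin, 525/613 nm / Control set: DMSO wells with and without enzyme mix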
STEP block – blocks human striatal-enriched tyrosine phosphatase | recombinant STEP, OMFP fluorogenic substrate, fluorescence | P54829 | 360,000 tested, 0.25% active | inhibition, % at 20 µM;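 active = inhibition at 20 µM, scaled per plate between control wells, above about 37%, limit read from the data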
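System: STEP phosphatase, cell-free reaction; Buffer or medium: Bis-Tris pH 6.0 buffer with DTT, detergent; Incubation: 20 min at room temperature, dark; Measured by: fluorescence, 480/540 nm.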
DNMT1 inh conf – confirmation of human DNMT1 inhibitors; 2,300 tested, 8% active; DNMT1 molecular beacon HinP1I cleavage, fluorescence; inhibition, % at 10 µM; shares compounds with DNMT1 block;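 active = average inhibition of at least 30% in the single-concentration confirmation test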
Beacon interf – counter-screen for DNMT1 inhibitors: spectral interference | shares compounds with DNMT1 block | DNMT1 molecular beacon spectral interference counterscreen, fluorescence 485/520 | activation (fluorescence interference), % at 10 µM | 2,300 tested, 1% active | AID 602387;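 active = activation of at least 30% at 10 µM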;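 also: DNMT1 catalytic domain with a HinP1I cleavage step and a FAM/dabcyl DNA beacon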
A number is an active result; - = inactive; . = not tested or not shown.

SMILES	LMPTP inh	DNMT1 block	SUMO1 PPI mod	Scp-1 inhibitor	HKDC1 inhibitor	STEP block	DNMT1 inh conf	Beacon interf
CC1CCN(S(=O)(=O)c2ccc(NC(=O)Cn3nnc(-c4ccccc4)n3)cc2)CC1	-	56	-	-	-	-	-	-
COc1cc(OC)c(C(=O)C=Cc2ccc(OC)c(OC)c2)c(OC)c1	-	-	-	-	-	-	.	.
CCCOc1cc2c(C#N)c(N3CCCC3)nc(N)c2c(N)n1	-	97	51	-	-	-	-	-
C=CCn1c(SCC(C)=O)nc2scc(-c3ccco3)c2c1=O	-	75.5	-	-	-	-	-	-
CCOC(=O)c1ccc2c(c1)[n+](CC)c(C)n2-c1ccccc1	-	-	-	-	-	-	.	.
COc1ccc(Cl)cc1NC(=O)c1cccc([N+](=O)[O-])c1O	-	66	-	-	-	-	-	-
COc1ccc(S(=O)(=O)N2CCOCC2)cc1NC(=O)c1cc(C)oc1C	-	65	-	-	-	-	-	-
CCN1C(=O)[C@H]2[C@@H](c3ccc(C(F)(F)F)cc3)N[C@]3(CCCN(Cc4ccc(C(F)(F)F)cc4)C3=O)[C@H]2C1=O	-	-	-	.	.	-	.	.
O=C(O)c1ccc([N+](=O)[O-])c2c1C(=O)c1ccccc1C2=O	-	-	-	-	-	-	.	.
Nc1ccc2c3c(cccc13)C(=O)N(c1ccccc1)C2=O	-	60	-	-	-	-	146	115
CCOC(=O)c1[nH]c2c(c1C)C(=O)CC(c1ccco1)C2 (stereo not drawn)	-	51.2	-	63.8	-	-	-	-
COCP(=O)(c1ccccc1)c1ccccc1	-	-	-	-	-	-	.	.
CC1CCN(C2=NC(=O)/C(=C/c3cn(-c4ccccc4)nc3-c3cccc(S(=O)(=O)N(C)C)c3)S2)CC1	-	-	-	-	-	-	.	.
CCOc1nc(NC(=O)NC(=O)c2ccccc2)nc(-c2ccccc2)n1	-	73	-	-	-	-	-	-
Cc1cc2nc(-c3ccc(SCC(=O)Nc4ccc(S(=O)(=O)N5CCCC5)cc4)nc3)[nH]c2cc1C	-	66.0	-	-	-	-	-	-
C[C@H](NC(=O)Cc1ccccc1)C(=O)N1CCC2(CC1)NCCc1[nH]cnc12	-	-	-	-	-	-	.	.
CC(=O)N1c2ccccc2Sc2ccc3ccccc3c21	-	-	-	.	.	-	.	.
C=C1C(=O)OC2C1CCC(C)=C1C(=O)C3OC3(C)C12 (stereo not drawn)	-	72.2	-	-	-	-	-	-
Cc1cccc2c(SCC(=O)NCC3CCCO3)nc(-c3ccc(F)cc3)nc12 (stereo not drawn)	-	-	-	-	-	-	-	-
COCCn1c(-c2ccc(-c3ccc([N+](=O)[O-])cc3Br)o2)nc2c1c(=O)[nH]c(=O)n2CC(C)C	-	70	-	-	-	-	-	-
O=C(/C=C/c1ccc(Br)cc1)c1ccc(NC(=O)c2ccco2)cc1	-	88	-	-	-	-	-	-
NNC(=O)c1[nH]c(-c2ccccc2)cc1-c1ccccc1	-	68.2	-	-	-	-	-	-
CCC(C)Oc1cccc(OCCCCN2C(=O)NC(C)(C)C2=O)c1 (stereo not drawn)	-	-	-	-	-	-	.	.
Cc1cc(=O)n2[nH]c(-c3ccc(F)cc3)cc2n1	-	-	-	-	-	-	.	.
Cc1ccc(/C=C2/C(=O)c3ccc(C(=O)O)cc3C2=O)o1	-	74.4	-	-	-	-	-	-
